Laboratory results taken from ChEMBL document CHEMBL1137333, “Synthesis, radiosynthesis, and biological evaluation of carbon-11 labeled 2beta-carbomethoxy-3beta-(3'-((Z)-2-haloethenyl)phenyl)nortropanes: candidate radioligands for in vivo imaging of the serotonin transporter with positron emission tomography” (J Med Chem, 2006).

How the values were obtained:
[1] = tested on: Cynomolgus monkey; experiment: Ratio of uptake in caudate to cerebellum of anesthetized cynomolgus monkey after 65 mins; assay type: ADME, organism-based; conditions: in vivo
Summary of the method: (§1)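 Baseline microPET (Concorde P4) in anesthetized cynomolgus monkey after injection of the [11C]-labelled tracer. Regional time-activity curves were taken, and each region's uptake was divided by cerebellum uptake (low-SERT reference) at 65, 85 and 105 min postinjection.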

[2] = tested on: Cynomolgus monkey; experiment: Uptake in anesthetized cynomolgus monkey pons after 45.0 mins; assay type: ADME, organism-based; conditions: in vivo, 0.75 h
Summary of the method: (§2)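 Baseline microPET (Concorde P4) scan in anesthetized cynomolgus monkeys after injection of the carbon-11 labeled tracer, with no chase drug. Regional brain time-activity curves were followed over the scan. Tracer radiochemical purity and specific activity were determined by analytical HPLC at the time of injection.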

[3] = tested on: Cynomolgus monkey; experiment: Ratio of uptake in frontal to cerebellum of anesthetized cynomolgus monkey after 105 mins; assay type: ADME, organism-based; conditions: in vivo, 1.75 h; summary of the method: as §1
[4] = tested on: Cynomolgus monkey; experiment: Uptake in anesthetized cynomolgus monkey midbrain after 0.5 mins; assay type: ADME, organism-based; conditions: in vivo
Summary of the method: (§3)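 Baseline microPET scan (P4 scanner) of anesthetized cynomolgus monkeys after injection of the carbon-11 labelled nortropane tracer. Two baseline studies were run per tracer. Radioactivity was followed over time in regional brain time-activity curves.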

[5] = tested on: Cynomolgus monkey; experiment: Ratio of uptake in medulla to cerebellum of anesthetized cynomolgus monkey after 105 mins; assay type: ADME, organism-based; conditions: in vivo, 1.75 h; summary of the method: as §1
[6] = tested on: Cynomolgus monkey; experiment: Uptake in anesthetized cynomolgus monkey occipital after 55.0 mins; assay type: ADME, organism-based, Occipital cortex; conditions: in vivo; summary of the method: as §3
[7] = tested on: Cynomolgus monkey; experiment: Uptake in anesthetized cynomolgus monkey cerebellum after 1.5 mins; assay type: ADME, organism-based; conditions: in vivo, 0.025 h
Summary of the method: (§4)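 Baseline microPET (Concorde P4) regional brain time-activity curves in anesthetized cynomolgus monkey following injection of the [11C]-labelled tracer, with radioactivity followed over the scan.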

[8] = tested on: Cynomolgus monkey; experiment: Uptake in anesthetized cynomolgus monkey medulla after 2.5 mins; assay type: ADME, organism-based, Medulla of organ; conditions: in vivo; summary of the method: as §3
[9] = tested on: Cynomolgus monkey; experiment: Uptake in anesthetized cynomolgus monkey occipital after 85.0 mins; assay type: ADME, organism-based, Macaca mulatta, Occipital cortex; conditions: rhesus monkey, in vivo; summary of the method: as §3
[10] = tested on: Cynomolgus monkey; experiment: Uptake in anesthetized cynomolgus monkey frontal after 105.0 mins; assay type: ADME, organism-based, Frontal cortex; conditions: in vivo, 1.75 h; summary of the method: as §3
[11] = tested on: Cynomolgus monkey; experiment: Ratio of uptake in thalamus to cerebellum of anesthetized cynomolgus monkey after 85 mins; assay type: ADME, organism-based; conditions: in vivo; summary of the method: as §1
[12] = tested on: Cynomolgus monkey; experiment: Ratio of uptake in medulla to cerebellum of anesthetized cynomolgus monkey after 65 mins; assay type: ADME, organism-based; conditions: in vivo; summary of the method: as §1
[13] = tested on: Cynomolgus monkey; experiment: Ratio of uptake in midbrain to cerebellum of anesthetized cynomolgus monkey after 65 mins; assay type: ADME, organism-based; conditions: in vivo; summary of the method: as §1
[14] = tested on: Cynomolgus monkey; experiment: Uptake in anesthetized cynomolgus monkey pons after 15.5 mins; assay type: ADME, organism-based; conditions: in vivo; summary of the method: as §2
[15] = tested on: Cynomolgus monkey; experiment: Uptake in anesthetized cynomolgus monkey caudate after 45.0 mins; assay type: ADME, organism-based, Caudate nucleus; conditions: in vivo, 0.75 h; summary of the method: as §4
[16] = tested on: Cynomolgus monkey; experiment: Uptake in anesthetized cynomolgus monkey thalamus after 115.0 mins; assay type: ADME, organism-based; conditions: in vivo; summary of the method: as §2
[17] = tested on: Cynomolgus monkey; experiment: Ratio of uptake in putamen to cerebellum of anesthetized cynomolgus monkey after 105 mins; assay type: ADME, organism-based; conditions: in vivo, 1.75 h; summary of the method: as §1
[18] = tested on: Cynomolgus monkey; experiment: Uptake in anesthetized cynomolgus monkey medulla after 115.0 mins; assay type: ADME, organism-based, Medulla of organ; conditions: in vivo; summary of the method: as §3
[19] = tested on: Cynomolgus monkey; experiment: Uptake in anesthetized cynomolgus monkey putamen after 9.5 mins; assay type: ADME, organism-based; conditions: in vivo; summary of the method: as §2
[20] = tested on: Cynomolgus monkey; experiment: Uptake in anesthetized cynomolgus monkey frontal after 3.5 mins; assay type: ADME, organism-based, Frontal cortex; conditions: in vivo; summary of the method: as §3
[21] = tested on: Cynomolgus monkey; experiment: Uptake in anesthetized cynomolgus monkey midbrain after 27.5 mins; assay type: ADME, organism-based; conditions: in vivo; summary of the method: as §3
[22] = tested on: Cynomolgus monkey; experiment: Uptake in anesthetized cynomolgus monkey pons after 95.0 mins; assay type: ADME, organism-based; conditions: in vivo; summary of the method: as §2
[23] = tested on: Cynomolgus monkey; experiment: Uptake in anesthetized cynomolgus monkey medulla after 55.0 mins; assay type: ADME, organism-based, Medulla of organ; conditions: in vivo; summary of the method: as §3
[24] = tested on: Cynomolgus monkey; experiment: Uptake in anesthetized cynomolgus monkey cerebellum after 18.5 mins; assay type: ADME, organism-based, Macaca mulatta; conditions: rhesus monkey, in vivo; summary of the method: as §4
[25] = tested on: Cynomolgus monkey; experiment: Uptake in anesthetized cynomolgus monkey putamen after 12.5 mins; assay type: ADME, organism-based; conditions: in vivo; summary of the method: as §2
[26] = tested on: Cynomolgus monkey; experiment: Uptake in anesthetized cynomolgus monkey thalamus after 85.0 mins; assay type: ADME, organism-based; conditions: in vivo; summary of the method: as §2
[27] = tested on: Cynomolgus monkey; experiment: Uptake in anesthetized cynomolgus monkey pons after 18.5 mins; assay type: ADME, organism-based; conditions: in vivo; summary of the method: as §2
[28] = tested on: Cynomolgus monkey; experiment: Ratio of uptake in frontal to cerebellum of anesthetized cynomolgus monkey after 85 mins; assay type: ADME, organism-based; conditions: in vivo; summary of the method: as §1
[29] = tested on: Cynomolgus monkey; experiment: Uptake in anesthetized cynomolgus monkey thalamus after 45.0 mins; assay type: ADME, organism-based; conditions: in vivo, 0.75 h; summary of the method: as §2
[30] = tested on: Cynomolgus monkey; experiment: Uptake in anesthetized cynomolgus monkey pons after 55.0 mins; assay type: ADME, organism-based; conditions: in vivo; summary of the method: as §2
[31] = tested on: Cynomolgus monkey; experiment: Uptake in anesthetized cynomolgus monkey medulla after 9.5 mins; assay type: ADME, organism-based, Medulla of organ; conditions: in vivo; summary of the method: as §3
[32] = tested on: Cynomolgus monkey; experiment: Uptake in anesthetized cynomolgus monkey cerebellum after 115.0 mins; assay type: ADME, organism-based; conditions: in vivo; summary of the method: as §4
[33] = tested on: Cynomolgus monkey; experiment: Uptake in anesthetized cynomolgus monkey medulla after 0.5 mins; assay type: ADME, organism-based, Medulla of organ; conditions: in vivo; summary of the method: as §3
[34] = tested on: Cynomolgus monkey; experiment: Uptake in anesthetized cynomolgus monkey midbrain after 55.0 mins; assay type: ADME, organism-based; conditions: in vivo; summary of the method: as §3
[35] = tested on: Cynomolgus monkey; experiment: Uptake in anesthetized cynomolgus monkey frontal after 35.0 mins; assay type: ADME, organism-based, Frontal cortex; conditions: in vivo; summary of the method: as §3

**Q.** `[11CH3]OC(=O)[C@@H]1C2CCC(C[C@@H]1c1cccc(/C=C/Br)c1)N2` (stereo not given in full) was tested. Which Ratio [1] did it give?
**A.** 1.4

**Q.** What about the Drug uptake [2] of the same compound?
**A.** 6.91

**Q.** What about the Ratio [3] of the same compound?
**A.** 1.2

**Q.** What about the Drug uptake [4] of the same compound?
**A.** 0.01

**Q.** What about the Ratio [5] of the same compound?
**A.** 1.7

**Q.** And the Drug uptake [6]?
**A.** 5.3

**Q.** What about the Drug uptake [7] of the same compound?
**A.** 0.35

**Q.** What about the Drug uptake [8] of the same compound?
**A.** 1.32

**Q.** And the Drug uptake [9]?
**A.** 5.21

**Q.** And the Drug uptake [10]?
**A.** 3.7

**Q.** What about the Ratio [11] of the same compound?
**A.** 1.5

**Q.** What about the Ratio [12] of the same compound?
**A.** 1.4

**Q.** What about the Ratio [13] of the same compound?
**A.** 1.6

**Q.** What about the Drug uptake [14] of the same compound?
**A.** 5.76

**Q.** And the Drug uptake [15]?
**A.** 6.63

**Q.** And the Drug uptake [16]?
**A.** 6.26

**Q.** And the Ratio [17]?
**A.** 1.8

**Q.** And the Drug uptake [18]?
**A.** 6.59

**Q.** And the Drug uptake [19]?
**A.** 5.41

**Q.** And the Drug uptake [20]?
**A.** 1.07

**Q.** What about the Drug uptake [21] of the same compound?
**A.** 7.01

**Q.** And the Drug uptake [22]?
**A.** 8.08

**Q.** What about the Drug uptake [23] of the same compound?
**A.** 7.31

**Q.** And the Drug uptake [24]?
**A.** 6.13

**Q.** And the Drug uptake [25]?
**A.** 5.62

**Q.** And the Drug uptake [26]?
**A.** 6.55

**Q.** And the Drug uptake [27]?
**A.** 6.46

**Q.** What about the Ratio [28] of the same compound?
**A.** 1.2

**Q.** What about the Drug uptake [29] of the same compound?
**A.** 6.07

**Q.** And the Drug uptake [30]?
**A.** 7.56

**Q.** What about the Drug uptake [31] of the same compound?
**A.** 5.99

**Q.** What about the Drug uptake [32] of the same compound?
**A.** 3.76

**Q.** What about the Drug uptake [33] of the same compound?
**A.** 0.02

**Q.** And the Drug uptake [34]?
**A.** 7.74

**Q.** What about the Drug uptake [35] of the same compound?
**A.** 3.7
